Reference: ChEMBL document CHEMBL1629670, “In vitro activities of retigeric acid B alone and in combination with azole antifungal agents against Candida albicans” (2009)
In brackets after ≈: the same amount, converted by molar mass. Activity calls are given as the source filed them. The rule behind the calls is not given here.

Key:
Candida albicans [1] = assay: Antifungal activity against Candida albicans CA10 assessed as log reduction in fungal burden at 8 ug/ml after 48 hrs by time kill analysis in presence of itraconazole; format: functional, organism-based
Summary of the method: (§1)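 Time-kill on CA10 in RPMI 1640 starting at 10^5 CFU/ml. Treatments were RAB 8 µg/ml combined with FLC 8 µg/ml, ITR 8 µg/ml or KCZ 2 µg/ml; DMSO <1%; drug-free growth control. Samples were taken before treatment and at 6, 12, 24 and 48 h, then diluted, plated and counted after 48 h at 35°C.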

Candida albicans [2] = assay: Antifungal activity against Candida albicans CA138 after 48 hrs by broth microdilution method in presence of fluconazole; format: functional
Summary of the method: (§2)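 Checkerboard broth microdilution (CLSI M27-A2) on clinical isolates in RPMI 1640 buffered to pH 7.0 with 0.165 M MOPS. Final inoculum was 0.5 x 10^3 to 2.5 x 10^3 CFU/ml. RAB was tested at 0.25–16 µg/ml against FLC at 0.008–8 µg/ml, or against KCZ or ITR at 0.001–1 µg/ml. Plates ran 48 h at 35°C, read by background-subtracted OD490. MIC was taken at 80% growth reduction versus drug-free control. Run in triplicate.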

Candida albicans [3] = assay: Antifungal activity against Candida albicans CA137 after 48 hrs by broth microdilution method; format: functional; conditions: CA137, 48 h
Summary of the method: (§3)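 CLSI M27-A2 broth microdilution of clinical isolates in RPMI 1640 buffered to pH 7.0 with 0.165 M MOPS. Final inoculum 0.5 x 10^3 to 2.5 x 10^3 cells/ml, incubated 35°C for 48 h. Growth read as OD490 with background subtracted. MIC taken as the lowest drug concentration giving 80% growth reduction versus drug-free control. Run in triplicate.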

Candida albicans [4] = assay: Antifungal activity against Candida albicans CA2 after 48 hrs by broth microdilution method in presence of fluconazole; format: functional; summary of the method: as §2
Candida albicans [5] = assay: Antifungal activity against Candida albicans CA135 after 48 hrs by broth microdilution method; format: functional; conditions: CA135, 48 h; summary of the method: as §3
Candida albicans [6] = assay: Antifungal activity against Candida albicans CA2 after 48 hrs by broth microdilution method in presence of ketoconazole; format: functional; summary of the method: as §2
Candida albicans [7] = assay: Antifungal activity against Candida albicans CA138 after 48 hrs by broth microdilution method in presence of ketoconazole; format: functional; summary of the method: as §2
Candida albicans [8] = assay: Antifungal activity against Candida albicans CA132 after 48 hrs by broth microdilution method in presence of ketoconazole; format: functional; summary of the method: as §2
Candida albicans [9] = assay: Antifungal activity against Candida albicans CA1 after 48 hrs by broth microdilution method in presence of ketoconazole; format: functional; summary of the method: as §2
Candida albicans [10] = assay: Antifungal activity against Candida albicans CA127 after 48 hrs by broth microdilution method in presence of itraconazole; format: functional; summary of the method: as §2
Candida albicans [11] = assay: Antifungal activity against Candida albicans CA10 after 48 hrs by broth microdilution method in presence of fluconazole; format: functional; summary of the method: as §2
Candida albicans [12] = assay: Antifungal activity against Candida albicans CA10 after 48 hrs by broth microdilution method; format: functional; conditions: CA10, 48 h; summary of the method: as §3
Candida albicans [13] = assay: Antifungal activity against Candida albicans CA132 after 48 hrs by broth microdilution method; format: functional; conditions: CA132, 48 h; summary of the method: as §3
Candida albicans [14] = assay: Antifungal activity against Candida albicans CA10 after 48 hrs by broth microdilution method in presence of itraconazole; format: functional; summary of the method: as §2
Candida albicans [15] = assay: Antifungal activity against Candida albicans CA2 after 48 hrs by broth microdilution method in presence of itraconazole; format: functional; summary of the method: as §2
Candida albicans [16] = assay: Antifungal activity against Candida albicans CA1 after 48 hrs by broth microdilution method in presence of fluconazole; format: functional; summary of the method: as §2
Candida albicans [17] = assay: Antifungal activity against Candida albicans CA137 after 48 hrs by broth microdilution method in presence of ketoconazole; format: functional; summary of the method: as §2
Candida albicans [18] = assay: Antifungal activity against Candida albicans CA127 after 48 hrs by broth microdilution method in presence of fluconazole; format: functional; summary of the method: as §2
Candida albicans [19] = assay: Antifungal activity against Candida albicans CA4 after 48 hrs by broth microdilution method; format: functional; conditions: CA4, 48 h; summary of the method: as §3
Candida albicans [20] = assay: Antifungal activity against Candida albicans CA127 after 48 hrs by broth microdilution method in presence of ketoconazole; format: functional; summary of the method: as §2
Candida albicans [21] = assay: Antifungal activity against Candida albicans CA10 assessed as log reduction in fungal burden at 8 ug/ml after 48 hrs by time kill analysis in presence of ketoconazole; format: functional, organism-based; summary of the method: as §1
Candida albicans [22] = assay: Antifungal activity against Candida albicans CA1 after 48 hrs by broth microdilution method in presence of itraconazole; format: functional; summary of the method: as §2
Candida albicans [23] = assay: Antifungal activity against Candida albicans CA4 after 48 hrs by broth microdilution method in presence of fluconazole; format: functional; summary of the method: as §2
Candida albicans [24] = assay: Antifungal activity against Candida albicans CA127 after 48 hrs by broth microdilution method; format: functional; conditions: CA127, 48 h; summary of the method: as §3
Candida albicans [25] = assay: Antifungal activity against Candida albicans CA4 after 48 hrs by broth microdilution method in presence of itraconazole; format: functional; summary of the method: as §2
Candida albicans [26] = assay: Antifungal activity against Candida albicans CA2 after 48 hrs by broth microdilution method; format: functional; conditions: CA2, 48 h; summary of the method: as §3
Candida albicans [27] = assay: Antifungal activity against Candida albicans CA135 after 48 hrs by broth microdilution method in presence of itraconazole; format: functional; summary of the method: as §2
Candida albicans [28] = assay: Antifungal activity against Candida albicans CA135 after 48 hrs by broth microdilution method in presence of ketoconazole; format: functional; summary of the method: as §2
Candida albicans [29] = assay: Antifungal activity against Candida albicans CA10 assessed as cell viability after 2 hrs by XTT reduction assay in presence of itraconazole; format: functional, organism-based
Summary of the method: (§4)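 Viability was read on CA10 time-kill cultures grown in RPMI 1640 from 10^5 CFU/ml. Treatments were RAB 8 µg/ml plus FLC 8 µg/ml, ITR 8 µg/ml or KCZ 2 µg/ml, with DMSO <1%. At each sampling time a 100-µl aliquot got XTT-menadione (final 0.25 mg/ml and 5 µM) and was held in the dark up to 2 h at 35°C. Formazan was read at 490 nm; triplicate means.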

Candida albicans [30] = assay: Antifungal activity against Candida albicans CA4 after 48 hrs by broth microdilution method in presence of ketoconazole; format: functional; summary of the method: as §2
Candida albicans [31] = assay: Antifungal activity against Candida albicans CA10 assessed as cell viability after 2 hrs by XTT reduction assay in presence of ketoconazole; format: functional, organism-based; summary of the method: as §4
Candida albicans [32] = assay: Antifungal activity against Candida albicans CA10 assessed as log reduction in fungal burden at 8 ug/ml after 48 hrs by time kill analysis in presence of fluconazole; format: functional, organism-based; summary of the method: as §1
Candida albicans [33] = assay: Antifungal activity against Candida albicans CA137 after 48 hrs by broth microdilution method in presence of itraconazole; format: functional; summary of the method: as §2
Candida albicans [34] = assay: Antifungal activity against Candida albicans CA132 after 48 hrs by broth microdilution method in presence of itraconazole; format: functional; summary of the method: as §2
Candida albicans [35] = assay: Antifungal activity against Candida albicans CA3 after 48 hrs by broth microdilution method in presence of itraconazole; format: functional; summary of the method: as §2
Candida albicans [36] = assay: Antifungal activity against Candida albicans CA3 after 48 hrs by broth microdilution method in presence of fluconazole; format: functional; summary of the method: as §2
Candida albicans [37] = assay: Antifungal activity against Candida albicans CA138 after 48 hrs by broth microdilution method; format: functional; conditions: CA138, 48 h; summary of the method: as §3
Candida albicans [38] = assay: Antifungal activity against Candida albicans CA3 after 48 hrs by broth microdilution method in presence of ketoconazole; format: functional; summary of the method: as §2
Candida albicans [39] = assay: Antifungal activity against Candida albicans CA138 after 48 hrs by broth microdilution method in presence of itraconazole; format: functional; summary of the method: as §2
Candida albicans [40] = assay: Antifungal activity against Candida albicans CA3 after 48 hrs by broth microdilution method; format: functional; conditions: CA3, 48 h; summary of the method: as §3
Candida albicans [41] = assay: Antifungal activity against Candida albicans CA10 assessed as cell viability after 2 hrs by XTT reduction assay in presence of fluconazole; format: functional, organism-based; summary of the method: as §4
Candida albicans [42] = assay: Antifungal activity against Candida albicans CA137 after 48 hrs by broth microdilution method in presence of fluconazole; format: functional; summary of the method: as §2
Candida albicans [43] = assay: Antifungal activity against Candida albicans CA132 after 48 hrs by broth microdilution method in presence of fluconazole; format: functional; summary of the method: as §2
Candida albicans [44] = assay: Antifungal activity against Candida albicans CA10 after 48 hrs by broth microdilution method in presence of ketoconazole; format: functional; summary of the method: as §2
Candida albicans [45] = assay: Antifungal activity against Candida albicans CA135 after 48 hrs by broth microdilution method in presence of fluconazole; format: functional; summary of the method: as §2
Candida albicans [46] = assay: Antifungal activity against Candida albicans CA1 after 48 hrs by broth microdilution method; format: functional; conditions: CA1, 48 h; summary of the method: as §3

CC(C)[C@H]1CC[C@@H]2[C@]1(C)CC[C@]1(C)[C@H]3CC[C@@H]4[C@](C(=O)O)(C[C@@H](O)[C@H](O)[C@@]4(C)C(=O)O)C3=CC[C@@]21C [RETIGERIC ACID B]
Activity (Candida albicans [1]): Active | fractional inhibitory concentration index (FICI) (Candida albicans [2]): 0.252 | MIC (Candida albicans [3]): 16 µg/mL (≈ 31.8 µM) | fractional inhibitory concentration index (FICI) (Candida albicans [4]): 0.25 | MIC (Candida albicans [5]): 16 µg/mL (≈ 31.8 µM) | fractional inhibitory concentration index (FICI) (Candida albicans [6]): 0.253 | fractional inhibitory concentration index (FICI) (Candida albicans [7]): 0.254 | fractional inhibitory concentration index (FICI) (Candida albicans [8]): 0.625 | fractional inhibitory concentration index (FICI) (Candida albicans [9]): 0.375 | fractional inhibitory concentration index (FICI) (Candida albicans [10]): 0.375 | fractional inhibitory concentration index (FICI) (Candida albicans [11]): 0.126 | MIC (Candida albicans [12]): 16 µg/mL (≈ 31.8 µM) | MIC (Candida albicans [13]): 8 µg/mL (≈ 15.9 µM) | fractional inhibitory concentration index (FICI) (Candida albicans [14]): 0.252 | fractional inhibitory concentration index (FICI) (Candida albicans [15]): 0.375 | fractional inhibitory concentration index (FICI) (Candida albicans [16]): 0.5 | fractional inhibitory concentration index (FICI) (Candida albicans [17]): 0.25 | fractional inhibitory concentration index (FICI) (Candida albicans [18]): 0.5 | MIC (Candida albicans [19]): 8 µg/mL (≈ 15.9 µM) | fractional inhibitory concentration index (FICI) (Candida albicans [20]): 0.625 | Activity (Candida albicans [21]): Active | fractional inhibitory concentration index (FICI) (Candida albicans [22]): 0.75 | fractional inhibitory concentration index (FICI) (Candida albicans [23]): 0.625 | MIC (Candida albicans [24]): 16 µg/mL (≈ 31.8 µM) | fractional inhibitory concentration index (FICI) (Candida albicans [25]): 0.625 | MIC (Candida albicans [26]): 16 µg/mL (≈ 31.8 µM) | fractional inhibitory concentration index (FICI) (Candida albicans [27]): 0.254 | fractional inhibitory concentration index (FICI) (Candida albicans [28]): 0.125 | Activity (Candida albicans [29]): Active | fractional inhibitory concentration index (FICI) (Candida albicans [30]): 0.75 | Activity (Candida albicans [31]): Active | Activity (Candida albicans [32]): Active | fractional inhibitory concentration index (FICI) (Candida albicans [33]): 0.258 | fractional inhibitory concentration index (FICI) (Candida albicans [34]): 0.75 | fractional inhibitory concentration index (FICI) (Candida albicans [35]): 0.375 | fractional inhibitory concentration index (FICI) (Candida albicans [36]): 0.5 | MIC (Candida albicans [37]): 8 µg/mL (≈ 15.9 µM) | fractional inhibitory concentration index (FICI) (Candida albicans [38]): 0.25 | fractional inhibitory concentration index (FICI) (Candida albicans [39]): 0.254 | MIC (Candida albicans [40]): 16 µg/mL (≈ 31.8 µM) | Activity (Candida albicans [41]): Active | fractional inhibitory concentration index (FICI) (Candida albicans [42]): 0.252 | fractional inhibitory concentration index (FICI) (Candida albicans [43]): 0.75 | fractional inhibitory concentration index (FICI) (Candida albicans [44]): 0.254 | fractional inhibitory concentration index (FICI) (Candida albicans [45]): 0.127 | MIC (Candida albicans [46]): 8 µg/mL (≈ 15.9 µM)

CC(=O)N1CCN(c2ccc(OCC3COC(Cn4ccnc4)(c4ccc(Cl)cc4Cl)O3)cc2)CC1 (stereo unspecified) [KETOCONAZOLE]
MIC (Candida albicans [3]): 16 µg/mL (≈ 30.1 µM) | MIC (Candida albicans [5]): 16 µg/mL (≈ 30.1 µM) | MIC (Candida albicans [12]): 16 µg/mL (≈ 30.1 µM) | MIC (Candida albicans [13]): 0.031 µg/mL (≈ 0.0583 µM) | MIC (Candida albicans [19]): 0.062 µg/mL (≈ 0.117 µM) | MIC (Candida albicans [24]): 0.031 µg/mL (≈ 0.0583 µM) | MIC (Candida albicans [26]): 0.016 µg/mL (≈ 0.0301 µM) | MIC (Candida albicans [37]): 16 µg/mL (≈ 30.1 µM) | MIC (Candida albicans [40]): 0.062 µg/mL (≈ 0.117 µM) | MIC (Candida albicans [46]): 0.031 µg/mL (≈ 0.0583 µM)
